The results in this text go back to ChEMBL document CHEMBL1123732, “Flavones. 1. Synthesis and antihypertensive activity of (3-phenylflavonoxy)propanolamines without beta-adrenoceptor antagonism” (J Med Chem, 1987).

Calls of active or inactive are those of the source. No cut-off for these calls is given here.

In general, Ki refers to a measure of affinity in units of concentration, obtained from inhibition or displacement. High values mean a looser hold on the target, low ones a stronger hold on the target.

Assay [1] relates to Rattus norvegicus. Briefly: Percentage of fall in systolic blood pressure (SBP) at the following hours after dosing at 17 mg/kg (po) at 2 hr in spontaneously hypertensive rats(SHR); NS mmeans not significant. It is filed as functional, organism-based. Further details: dose 17 mg/kg. As to conditions: Artery. The method in brief:
(§1)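 Male spontaneously hypertensive rats (Wistar-Kyoto strain), unanesthetized, dosed orally; systolic pressure measured by indirect tail cuff. Before each reading, rats warmed at 35-37 °C for 15-20 min to dilate the caudal artery. Five rats per treatment group; result is percentage fall in systolic pressure versus untreated control. Significance tested against control.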

The subject of assay [2] is Rattus norvegicus. Description: Percentage of fall in systolic blood pressure (SBP) at the following hours after dosing at 17 mg/kg (po) at 5 hr in spontaneously hypertensive rats(SHR). It is filed as functional, Artery. The procedure, abridged:
as §1

For assay [3], the system named is Rattus norvegicus. Briefly: Percentage of fall in systolic blood pressure (SBP) at the following hours after dosing at 17 mg/kg (po) at 7.5 hr in spontaneously hypertensive rats(SHR). The assay is classed as functional, Artery. The method in brief:
as §1

The subject of assay [4] is Rattus norvegicus. Description: Percentage of fall in systolic blood pressure (SBP) at the following hours after dosing at 8 mg/kg (po) at 24 hr in spontaneously hypertensive rats(SHR). It is filed as functional, Artery. The method in brief:
as §1

Assay [5] has as its system Rattus norvegicus. Briefly: Evaluated for the percentage inhibition of the depressor response of isoproterenol (0.25 mg/kg, iv) in spontaneously hypertensive rats at 150 mg/kg peroral dose.
In assay [6] the test system is Rattus norvegicus. Description: […] systolic blood pressure (SBP) for compound-treated group relative to the value for untreated control at 17 mg/kg dose (po) in spontaneously hypertensive rats(SHR). It is filed as functional, Artery. The method in brief: as §1
For assay [7], the system named is Rattus norvegicus. Description: […] systolic blood pressure (SBP) for compound-treated group relative to the value for untreated control at 8 mg/kg dose (po) in spontaneously hypertensive rats(SHR). It is filed as functional, Artery. The procedure, abridged: as §1
The subject of assay [8] is Rattus norvegicus. Description: Percentage of fall in systolic blood pressure (SBP) at the following hours after dosing at 8 mg/kg (po) at 2 hr in spontaneously hypertensive rats(SHR); NS means not significant. The assay is classed as functional, organism-based. The arrangement: dose 8 mg/kg. As to conditions: Artery. The method in brief:
as §1

For assay [9], the system named is Rattus norvegicus. Description: Percentage of fall in systolic blood pressure (SBP) at the following hours after dosing at 17 mg/kg (po) at 24 hr in spontaneously hypertensive rats(SHR). The assay is classed as functional, Artery. The procedure, abridged: as §1
For assay [10], the system named is Rattus norvegicus. Briefly: Percentage of fall in systolic blood pressure (SBP) at the following hours after dosing at 8 mg/kg (po) at 7.5 hr in spontaneously hypertensive rats(SHR). The assay is classed as functional, Artery. The procedure, abridged: as §1
For the next assay, the target named is Adrenergic receptor beta (Rattus norvegicus, UniProt P18090+P10608+P26255). Description: Evaluated for beta-receptor affinity, determined in rat brain membrane fraction with [3H]- dihydroalprenolol. The assay is classed as cell membranes. The procedure, abridged: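 Rat brain with cerebellum removed, homogenized in ice-cold 50 mM Tris-HCl pH 8.0 and spun at 50000g for 15 min, pellet washed once more the same way. Binding used 0.4-0.6 mg protein, 1 nM [3H]dihydroalprenolol, 50 mM Tris pH 8.0, and 5-10 competitor concentrations. IC50 read visually from a semilog plot; Ki from Cheng-Prusoff with KD approximately 1 nM.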

Assay [11] deals with Rattus norvegicus. Briefly: Percentage of fall in systolic blood pressure (SBP) at the following hours after dosing at 8 mg/kg (po) at 5 hr in spontaneously hypertensive rats(SHR). The assay is classed as functional, Artery. The procedure, abridged:
as §1

`CCCNCC(O)COc1ccc2c(=O)c(-c3ccccc3)c(-c3ccccc3)oc2c1` (configuration not stated): the “Decrease in SBP” value in the assay with Rattus norvegicus [1] and in the assay on Rattus norvegicus [8] was “inactive” throughout. Besides, the “Decrease in SBP” value in the assay on Rattus norvegicus [2] came out at 11%; in the assay with Rattus norvegicus [3] it was 20%; in the assay on Rattus norvegicus [4], 10%; in the assay with Rattus norvegicus [9] it was 14%; in the assay with Rattus norvegicus [10] it was 16%; in the assay on Rattus norvegicus [11] it was 12%. Moreover, the inhibition entry in the assay with Rattus norvegicus [5] is “inactive”. For the same compound, the figures for the SBP in the assay with Rattus norvegicus [6] and with Rattus norvegicus [7] were 198 mmHg and 191 mmHg, respectively. On Adrenergic receptor beta, the Ki is given as > 0.00005 M.
